# Source: PubChem
# This is a sample that favours compounds with a hit; in the whole collection about 3.9% have one here.
# Pf gametocyte: kills late stage P. falciparum gametocytes. AID 743093. P. falciparum stage V gametocytes, ATP luminescence, 24 h. inhibition, % at 10.9 µM. 0.065% of 150,000 active;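 active = inhibition above the mean plus 3 SD of compounds within the control limits, set per campaign, cut at about 38% in these data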;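 also: 0% = DMSO wells and 100% = medium only without gametocytes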
# STAT3 activator: STAT3 signaling activation. U3A cells, IL-6 STAT3-luciferase reporter, luminescence; 100% = signal with IL-6 EC80 alone. 0.91% of 190,000 active. AID 871. activation (% of control), % at 5.6 µM;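 active = activation above the screen-wide mean of compound activation plus 3 SD, cut at about 130% in these data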;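 also: 0% = background luminescence of wells with medium and substrate only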
#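 Material: human U3A cells carrying STAT3-luciferase construct. Measured by: reporter luminescence signal. Timing: compound 1 h, then IL-6 6 h at 37 °C.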
# STAT1 act: increases IFN-gamma driven STAT1 reporter signal. NIH 3T3 STAT1-luciferase reporter, luminescence; 100% = IFN-gamma alone, no compound. activation (% of control), % at 5.5 µM. 2.6% of 200,000 active. AID 932;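 active = activation above the screen-wide mean activation plus 3 SD, cut at about 130% in these data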;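 also: raw ratio to IFN-gamma control signal so 100% means no change and 0% no light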
# NF-kB neuron act: NF-kB expression increase, human neuronal cells; 1.6% of 190,000 active; AID 1239; NF-kB reporter expression; hits give high values; fold change at 12.5 µM; in the data active = fold change above about 3.3
# STAT1 blocker: inhibitors of IFN-gamma induced STAT1 signaling | 0.35% of 200,000 active | NIH 3T3 STAT1-luciferase reporter, luminescence | AID 920 | inhibition, % at 5.5 µM;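 active = inhibition above a set limit, the mean inhibition across all tested compounds plus 3 SD, cut at about 34% in these data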;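 also: 0% = IFN-gamma with DMSO and 100% = IFN-gamma with 300 µM nifuroxazide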
# APP 5'UTR act: activates APP 5'UTR luciferase reporter; AID 1276; SH-SY5Y APP 5'UTR luciferase reporter, luminescence; zero percent = DMSO vehicle wells; 1% of 190,000 active; activation, % at 2 µM;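 active = activation above a set limit, based on mean plus 3 SD of controls, cut at about 140% in these data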
# * hit, by the source's call; x = no result shown.
SMILES,Pf gametocyte,STAT3 activator,STAT1 act,NF-kB neuron act,STAT1 blocker,APP 5'UTR act
CNC(=S)N1CCC(c2nc3ccccc3s2)CC1,19.9,93.3,101.7,1.38,-3.2,25.5
Cc1ccccc1-c1cc(-c2ccccc2O)n[nH]1,x,125.7,99.4,7.65*,0.6,157.6*
COC(=O)c1ccc(/C=N/NC(=O)c2cccc(F)c2)cc1,x,94.8,129.8*,2.57,-33.1,98.4
Cc1ccc(/C=N/Nc2nnc(Cl)c3ccccc23)cc1,-24.6,107.0,130.6*,9.31*,-33.8,159.4*
S=C(N=Nc1ccccc1)NNc1ccccc1,x,131.2,126.1,3.73*,-28.7,92.8
O=C(OCC(=O)c1c[nH]c2ccccc12)C1=COCCO1,x,120.6,129.2*,2.35,-31.4,37.2
COc1cc(OC)cc(-c2oc(=O)c3cc(OC)c(OC)cc3c2C(F)(F)F)c1,10.6,x,x,x,x,x
Nc1[nH]c(N=NC(=O)c2ccccc2)c2ccccc12,-10.8,98.8,142.2*,3.37*,-47.4,131.9
CC(=O)NCC(=O)NNC1CC(=O)N(c2cccc(Cl)c2)C1=O (stereo not given),-4.8,x,x,x,x,x
Nc1nnc(SCc2ccc(Cl)cc2)s1,x,94.8,111.8,1.68,-5.2,11.8
O=c1[nH]c2ccc(Cl)cc2c(O)c1-c1ccccc1,x,29.0,67.2,0.6,45.3*,-4.8
CNS(=O)(=O)c1ccc2nc(NC(=O)/C=C/c3ccco3)sc2c1,-8.1,86.5,130.6*,1.12,-33.3,28.7
COc1ccccc1CNC(=O)C1=CCN(S(=O)(=O)c2ccc(C)cc2)CC1,-9.6,x,x,x,x,x
CCCCN(C)C(=O)Cn1c(=O)oc2cc(S(=O)(=O)N3CC(C)CC(C)C3)ccc21 (stereo not given),7.1,x,x,x,x,x
COc1ccc(C(=O)/C=C/Nc2ccc(C)cn2)cc1OC,x,95.2,142.7*,5.22*,-46.3,145.2*
CCOc1ccc(C(=O)NCC(=O)OCc2ccc(F)cc2Cl)cc1,6.7,77.8,99.9,1.19,0.1,10.4
O=C(O)c1ccc2c(=O)n3cc(C(=O)c4ccccc4O)cc(Cl)c3nc2c1,-3.2,x,x,x,x,x
C[C@@]12C(=O)Nc3cc(Cl)ccc3C(=O)N1[C@H]1c3cc(Br)ccc3OC[C@@H]1[C@@H]2c1ccccc1,-4.2,x,x,x,x,x
CC(C)c1ccc(N(CCc2ccccn2)C(=O)C(C)(C)C)cc1,-10.2,x,x,x,x,x
COc1ccc([C@H]2CC(=O)C=C(c3ccc(F)cc3OCc3ccccc3)C2)cc1OC,13.2,x,x,x,x,x
CN(c1ccc(O)cc1)c1nc(-c2cccs2)cs1,-14.6,101.2,140.8*,6.98*,-44.0,172.8*
COc1cccc2cc(NC(=O)C3CCCCC3)c(=O)oc12,x,106.4,131.3*,2.59,-34.4,12.7
CCC(=O)N/C(N)=N/c1nc(C)c2cc(OC)ccc2n1,x,122.0,133.6*,1.5,-36.5,27.4
CCCCCCCOc1ccc(OC(=O)c2ccncc2)cc1,0.2,80.8,96.6,8.58*,-0.9,-2.7
COc1ccc(NC(=O)c2ccco2)cc1NC(=O)c1cc2ccccc2o1,x,94.6,95.4,1,3.2,-6.1
SMILES,Pf gametocyte,STAT3 activator,STAT1 act,NF-kB neuron act,STAT1 blocker,APP 5'UTR act
COc1cc(NC(=O)c2cc(CC(C)C)on2)c(OC)cc1Cl,x,135.6*,104.9,0.99,-4.3,-11.8
COc1ccc2cc3cc(C(=O)NCCCN4CCc5ccccc5C4)sc3nc2c1,3.9,128.3,134.8*,3.7*,-34.0,106.5
CC(C)(C)S(=O)(=O)c1cnc2c(-c3ccc(Cl)cc3)cnn2c1N,4.7,100.2,107.0,1.52,-7.8,-7.1
O=C(Nc1ccccn1)c1ccc(NC(=O)c2ccco2)cc1,-49.3,97.0,129.3*,2.69,-33.9,158.8*
Cc1ccc(NC(=O)c2ccc3c(c2)nnn3C)cc1,0.3,86.4,115.2,1.92,-16.7,44.5
CC(C)(C)c1ccc(/C=C/C(=O)N2CCOCC2)cc1,7.0,114.3,132.4*,2.16,-35.9,56.7
O=C(N/N=C/c1ccccc1Cl)c1ccc(F)cc1,-10.2,83.7,138.5*,2.79,-42.6,75.6
COC(c1ccccc1)c1nnc(CCC(=O)N(C)CCOc2ccccc2)o1 (stereo not given),-9.2,102.7,134.6*,2.25,-37.3,34.5
O=C(N/N=C\c1ccc(F)cc1)c1ccc(F)cc1,13.3,116.3,145.4*,1.83,-50.7,14.7
O=C1C=C(Nc2ccccc2)c2ccccc2C1=O,x,119.9,99.8,0.45,0.3,-1.7
CCN(C(=O)c1ccco1)c1nnc(-c2ccc(OC)cc2)s1,-11.9,79.0,103.6,3.63*,-3.9,2.8
COc1ccc2oc(=O)c(-c3nc4ccccc4o3)cc2c1,12.5,100.1,109.9,x,-10.8,134.0
O=C(Nc1ccc2ccccc2c1)c1cnccn1,-11.7,70.0,112.3,6.53*,-13.5,156.6*
